Source: ChEMBL document CHEMBL4376875, “Synthesis and Biological Evaluation of B-Cell Lymphoma 6 Inhibitors of N-Phenyl-4-pyrimidinamine Derivatives Bearing Potent Activities against Tumor Growth” (J Med Chem, 2020)
Calls of active or inactive are those of the source. The rule behind the calls is not given here.

Experiments:
[1] = Toxicity in SCID mouse xenografted with human SUDHL4 cells assessed as adverse effect on kidney morphology at 5 to 10 mg/kg, iv administered 3 days once for 15 days by H and E staining analysis; assay type: organism-based; settings: in vivo
In short: (§1)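 Male SCID mice, 6 weeks old, received 1 × 10⁷ SUDHL4 cells s.c. At about 100 mm³, mice were randomized (n = 7) to vehicle (20% 2-hydroxypropyl-β-cyclodextrin) or 5 or 10 mg/kg every 3 days i.v. for 15 days. Body weight and caliper volume (L × W² × 0.52) were recorded every 3 days. At sacrifice, tissues were fixed in 4% paraformaldehyde and paraffin-embedded for H&E or Ki67 IHC. Tumor mRNA was assayed by qPCR.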

SUD4 [2] = assay: Antiproliferative activity against human SUDHL4 cells assessed as living cells and S phase cells at 2.5 uM incubated for 48 hrs by Edu based flow cytometry analysis (reference value: 48.3%)
PNT1A = assay: Cytotoxicity against human PNT1A cells assessed as reduction in cell viability incubated for 72 hrs by CCK8 assay
SUD4 [3] = assay: Antiproliferative activity against human SUDHL4 cells assessed as reduction in living cells incubated for 48 hrs by Edu based flow cytometry analysis; assay type: functional, cell-based
In short: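 SUDHL4 cells were treated for 48 h, then pulsed with 10 μM EdU for 2 h, fixed, permeabilized and stained with EdU/Alexa Fluor Azide 488 for 30 min. Living and S-phase cells were counted by flow cytometry. Triplicate.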

SUD4 [4] = assay: Induction of apoptosis in human SUDHL4 cells assessed as early apoptotic cells at 0.625 uM incubated for 48 hrs by annexin V-FITC and propidium iodide staining based flow cytometry analysis (reference value: 2.62%); assay type: functional
Mus musculus [5] = species: Mus musculus; settings: C57BL/6, 10 mg/kg
Toledo [6] = assay: Effect on CD69 mRNA expression in BCL6-negative human Toledo cells at 1.25 to 5 uM incubated for 24 hrs by RT-PCR analysis; assay type: functional, cell-based
In short: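 Toledo cells (BCL6-independent) were exposed to 1.25, 2.50 or 5.00 μM for 24 h, then mRNA was collected. Target-gene transcripts were quantified by real-time quantitative PCR against vehicle control.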

Farage = assay: Antiproliferative activity against human Farage cells assessed as reduction in cell viability incubated for 72 hrs by CCK8 assay
Mus musculus [7] = assay: Upregulation of CD69 mRNA expression in SCID mouse xenografted with human SUDHL4 cells at 5 to 10 mg/kg, iv administered 3 days once for 15 days by qPCR analysis; assay type: functional, organism-based; in short: as §1
[8] = Toxicity in SCID mouse xenografted with human SUDHL4 cells assessed as adverse effect on liver morphology at 5 to 10 mg/kg, iv administered 3 days once for 15 days by H and E staining analysis; assay type: organism-based; settings: in vivo; in short: as §1
SUD4 [9] = assay: Antiproliferative activity against human SUDHL4 cells assessed as reduction in cell viability incubated for 72 hrs by CCK8 assay; settings: SU-DHL-4, 72 h
Mus musculus [10] = assay: In vivo inhibition of GC formation in NP-CGG immunized C57BL/6 mouse assessed as splenic GC B cells (GL7+FAS+B220+) at 10 mg/kg, iv administered 3 days once for 12 days starting from 2 days after NP-CGG addition by flow cytometry (reference value: 1.97%); assay type: functional; design: scale not given: the % may be the effect or the level left
SUD4 [11] = assay: Induction of apoptosis in human SUDHL4 cells incubated for 48 hrs by annexin V-FITC and propidium iodide staining based flow cytometry analysis; assay type: functional, cell-based
SUD4 [12] = assay: Induction of apoptosis in human SUDHL4 cells assessed as early apoptotic cells at 2.5 uM incubated for 48 hrs by annexin V-FITC and propidium iodide staining based flow cytometry analysis (reference value: 2.62%); assay type: functional
[13] = Metabolic stability in human liver assessed as intrinsic clearance; assay type: ADME, tissue-based; settings: read-out: CLH
In short: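 Incubation with human liver microsomes. Intrinsic clearance was scaled to liver using 45 mg microsomal protein per g liver and 20 g liver per kg body weight. Half-life was also determined.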

SUD4 [14] = assay: Induction of apoptosis in human SUDHL4 cells assessed as late apoptotic cells at 0.625 uM incubated for 48 hrs by annexin V-FITC and propidium iodide staining based flow cytometry analysis (reference value: 1.39%); assay type: functional
Toledo [15] = settings: Homo sapiens, 0.25 to 2 uM

COc1cc(Nc2nc(N3C[C@@H](C)N[C@@H](C)C3)ncc2F)ccc1NC(=O)c1ccc(C2=CCCC2)s1
Activity [1]: Non-Toxic | Activity (SUD4 [2]): 6.6% | IC50 (PNT1A): 8.13 µM | Activity (SUD4 [3]): Dose-dependent effect | Activity (SUD4 [4]): 3.42% | inhibition (Mus musculus [5]): Active | Activity (Toledo [6]): inactive | IC50 (Farage): 1.26 µM | Activity (Mus musculus [7]): Active | Activity [8]: Non-Toxic | IC50 (SUD4 [9]): 0.92 µM | Activity (Mus musculus [10]): 0.45% | Activity (SUD4 [11]): Dose-dependent effect | Activity (SUD4 [12]): 5.91% | CLint scaled [13]: < 38 mL/min/kg | Activity (SUD4 [14]): 3.35% | inhibition (Toledo [15]): inactive
